Test system: HEK-293T
Assay: Multiplex assay against HEK293T
Type: toxicity, cell-based
Conditions: human
Method in brief: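 With compound added, live cells were imaged on a CQ1 microscope at 37°C and 5% CO2; staining with Hoechst33342, BioTracker Green Microtubule Cytoskeleton Dye, MitoTracker Red and Annexin V Alexa Fluor 680 had been done at seeding. The CellPathfinder machine-learning gating scheme split cells into Hoechst high-intensity objects or normal cells, normal cells into healthy, pyknosed or fragmented nuclei, and pyknosed cells into mitotic or apoptotic. The tubulin, mitochondrial-mass and membrane-permeability phenotypes are per cents of healthy-nucleus cells.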

[1] = 12 h, 1 µM, compound concentration 1 uM, replicate 1
[2] = 12 h, 1 µM, compound concentration 1 uM, replicate 2
[3] = 12 h, 10 µM, compound concentration 10 uM, replicate 1
[4] = 12 h, 10 µM, compound concentration 10 uM, replicate 2
[5] = 24 h, 1 µM, compound concentration 1 uM, replicate 1
[6] = 24 h, 1 µM, compound concentration 1 uM, replicate 2
[7] = 24 h, 10 µM, compound concentration 10 uM, replicate 1
[8] = 24 h, 10 µM, compound concentration 10 uM, replicate 2
[9] = 48 h, 1 µM, compound concentration 1 uM, replicate 1
[10] = 48 h, 1 µM, compound concentration 1 uM, replicate 2
[11] = 48 h, 10 µM, compound concentration 10 uM, replicate 1
[12] = 48 h, 10 µM, compound concentration 10 uM, replicate 2

Compound: COc1cccc2c1c(NS(=O)(=O)c1ccc(Cl)s1)nn2Cc1cccc(CNC(=O)C(C)(C)O)c1
- Population Apoptotic (%) [1]: 31%
- Population Fragmented Nuclei (%) [1]: 6%
- Population Healthy Nuclei (%) [1]: 82%
- Population Hoechst High Intensity Objects (%) [1]: 6%
- Population Membrane Permeable-Phenotype (%) [1]: 0%
- Population Mitochondria Different-Phenotype (%) [1]: 39%
- Population Mitotic Cells (%) [1]: 68%
- Population Normal (%) [1]: 93%
- Population Pyknosed Nuclei (%) [1]: 10%
- Population Tubulin-Different-Phenotype (%) [1]: 26%
- Total Cell Count [1]: 469
- Population Apoptotic (%) [2]: 34%
- Population Fragmented Nuclei (%) [2]: 7%
- Population Healthy Nuclei (%) [2]: 77%
- Population Hoechst High Intensity Objects (%) [2]: 10%
- Population Mitochondria Different-Phenotype (%) [2]: 52%
- Population Mitotic Cells (%) [2]: 65%
- Population Normal (%) [2]: 89%
- Population Pyknosed Nuclei (%) [2]: 15%
- Population Tubulin-Different-Phenotype (%) [2]: 23%
- Total Cell Count [2]: 315
- Population Apoptotic (%) [3]: 42%
- Population Fragmented Nuclei (%) [3]: 6%
- Population Healthy Nuclei (%) [3]: 80%
- Population Hoechst High Intensity Objects (%) [3]: 7%
- Population Membrane Permeable-Phenotype (%) [3]: 0%
- Population Mitochondria Different-Phenotype (%) [3]: 51%
- Population Mitotic Cells (%) [3]: 57%
- Population Normal (%) [3]: 92%
- Population Pyknosed Nuclei (%) [3]: 12%
- Population Tubulin-Different-Phenotype (%) [3]: 38%
- Total Cell Count [3]: 356
- Population Apoptotic (%) [4]: 35%
- Population Fragmented Nuclei (%) [4]: 5%
- Population Healthy Nuclei (%) [4]: 78%
- Population Hoechst High Intensity Objects (%) [4]: 11%
- Population Mitochondria Different-Phenotype (%) [4]: 69%
- Population Mitotic Cells (%) [4]: 65%
- Population Normal (%) [4]: 88%
- Population Pyknosed Nuclei (%) [4]: 16%
- Population Tubulin-Different-Phenotype (%) [4]: 33%
- Total Cell Count [4]: 280
- Population Apoptotic (%) [5]: 26%
- Population Fragmented Nuclei (%) [5]: 7%
- Population Healthy Nuclei (%) [5]: 81%
- Population Hoechst High Intensity Objects (%) [5]: 2%
- Population Membrane Permeable-Phenotype (%) [5]: 0%
- Population Mitochondria Different-Phenotype (%) [5]: 22%
- Population Mitotic Cells (%) [5]: 73%
- Population Normal (%) [5]: 97%
- Population Pyknosed Nuclei (%) [5]: 11%
- Population Tubulin-Different-Phenotype (%) [5]: 17%
- Total Cell Count [5]: 617
- Population Apoptotic (%) [6]: 44%
- Population Fragmented Nuclei (%) [6]: 6%
- Population Healthy Nuclei (%) [6]: 84%
- Population Hoechst High Intensity Objects (%) [6]: 7%
- Population Mitochondria Different-Phenotype (%) [6]: 37%
- Population Mitotic Cells (%) [6]: 55%
- Population Normal (%) [6]: 92%
- Population Pyknosed Nuclei (%) [6]: 8%
- Population Tubulin-Different-Phenotype (%) [6]: 15%
- Total Cell Count [6]: 357
- Population Apoptotic (%) [7]: 40%
- Population Fragmented Nuclei (%) [7]: 10%
- Population Healthy Nuclei (%) [7]: 73%
- Population Hoechst High Intensity Objects (%) [7]: 5%
- Population Membrane Permeable-Phenotype (%) [7]: 0%
- Population Mitochondria Different-Phenotype (%) [7]: 34%
- Population Mitotic Cells (%) [7]: 60%
- Population Normal (%) [7]: 94%
- Population Pyknosed Nuclei (%) [7]: 16%
- Population Tubulin-Different-Phenotype (%) [7]: 23%
- Total Cell Count [7]: 462
- Population Fragmented Nuclei (%) [8]: 9%
- Population Healthy Nuclei (%) [8]: 77%
- Population Mitochondria Different-Phenotype (%) [8]: 46%
- Population Pyknosed Nuclei (%) [8]: 12%
- Population Tubulin-Different-Phenotype (%) [8]: 22%
- Total Cell Count [8]: 384
- Population Apoptotic (%) [9]: 16%
- Population Fragmented Nuclei (%) [9]: 10%
- Population Healthy Nuclei (%) [9]: 83%
- Population Hoechst High Intensity Objects (%) [9]: 2%
- Population Membrane Permeable-Phenotype (%) [9]: 0%
- Population Mitochondria Different-Phenotype (%) [9]: 18%
- Population Mitotic Cells (%) [9]: 83%
- Population Normal (%) [9]: 97%
- Population Pyknosed Nuclei (%) [9]: 6%
- Population Tubulin-Different-Phenotype (%) [9]: 11%
- Total Cell Count [9]: 1062
- Population Apoptotic (%) [10]: 28%
- Population Fragmented Nuclei (%) [10]: 11%
- Population Membrane Permeable-Phenotype (%) [10]: 2%
- Population Mitochondria Different-Phenotype (%) [10]: 21%
- Population Mitotic Cells (%) [10]: 71%
- Population Pyknosed Nuclei (%) [10]: 4%
- Population Tubulin-Different-Phenotype (%) [10]: 10%
- Total Cell Count [10]: 591
- Population Apoptotic (%) [11]: 26%
- Population Fragmented Nuclei (%) [11]: 16%
- Population Healthy Nuclei (%) [11]: 72%
- Population Hoechst High Intensity Objects (%) [11]: 4%
- Population Membrane Permeable-Phenotype (%) [11]: 0%
- Population Mitochondria Different-Phenotype (%) [11]: 25%
- Population Mitotic Cells (%) [11]: 73%
- Population Normal (%) [11]: 95%
- Population Pyknosed Nuclei (%) [11]: 10%
- Population Tubulin-Different-Phenotype (%) [11]: 16%
- Total Cell Count [11]: 646
- Population Apoptotic (%) [12]: 35%
- Population Fragmented Nuclei (%) [12]: 8%
- Population Healthy Nuclei (%) [12]: 83%
- Population Mitochondria Different-Phenotype (%) [12]: 27%
- Population Mitotic Cells (%) [12]: 65%
- Population Pyknosed Nuclei (%) [12]: 7%
- Population Tubulin-Different-Phenotype (%) [12]: 12%
- Total Cell Count [12]: 550
